Assay results from ChEMBL document CHEMBL2434820, “Design, synthesis, and biological evaluation of novel 2-ethyl-5-phenylthiazole-4-carboxamide derivatives as protein tyrosine phosphatase 1B inhibitors with improved cellular efficacy” (Eur J Med Chem, 2013).

Tests used:
[1] = molecular target: Receptor-type tyrosine-protein phosphatase F (Homo sapiens, UniProt P10586); test: Inhibition of LAR (unknown origin)
[2] = molecular target: T1, M-phase inducer phosphatase 2 (Homo sapiens, UniProt P30305); test: Inhibition of CDC25B (unknown origin)
T1 sequence (P30305 whole entry): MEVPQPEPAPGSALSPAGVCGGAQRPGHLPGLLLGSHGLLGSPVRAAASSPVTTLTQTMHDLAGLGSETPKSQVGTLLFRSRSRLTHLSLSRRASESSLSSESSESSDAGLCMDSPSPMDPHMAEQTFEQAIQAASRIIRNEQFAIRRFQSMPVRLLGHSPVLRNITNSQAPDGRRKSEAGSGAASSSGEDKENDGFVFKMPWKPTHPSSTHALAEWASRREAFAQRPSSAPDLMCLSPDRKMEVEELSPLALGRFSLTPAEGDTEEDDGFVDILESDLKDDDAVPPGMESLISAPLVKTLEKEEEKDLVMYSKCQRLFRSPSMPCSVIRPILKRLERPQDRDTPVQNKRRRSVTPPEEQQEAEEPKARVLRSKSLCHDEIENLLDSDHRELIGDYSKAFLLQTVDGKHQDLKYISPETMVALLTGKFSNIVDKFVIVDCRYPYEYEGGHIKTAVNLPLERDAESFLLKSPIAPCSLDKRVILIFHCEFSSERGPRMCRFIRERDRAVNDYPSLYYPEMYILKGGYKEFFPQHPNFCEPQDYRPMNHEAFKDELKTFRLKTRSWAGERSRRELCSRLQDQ

[3] = molecular target: T2, Tyrosine-protein phosphatase non-receptor type 2 (Homo sapiens, UniProt P17706); test: Inhibition of TCPTP (unknown origin)
T2 sequence (P17706 whole entry): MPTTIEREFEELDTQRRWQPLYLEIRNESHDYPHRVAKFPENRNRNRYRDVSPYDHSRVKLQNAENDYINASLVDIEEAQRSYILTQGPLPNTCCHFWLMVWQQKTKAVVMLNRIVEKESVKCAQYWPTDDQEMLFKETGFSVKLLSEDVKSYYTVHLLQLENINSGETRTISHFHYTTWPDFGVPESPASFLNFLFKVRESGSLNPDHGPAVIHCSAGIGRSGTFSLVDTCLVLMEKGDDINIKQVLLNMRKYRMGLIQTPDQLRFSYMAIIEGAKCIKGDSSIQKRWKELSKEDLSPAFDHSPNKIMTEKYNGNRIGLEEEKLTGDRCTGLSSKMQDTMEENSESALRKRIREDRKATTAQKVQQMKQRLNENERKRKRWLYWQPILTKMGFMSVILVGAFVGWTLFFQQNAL

[4] = molecular target: Tyrosine-protein phosphatase non-receptor type 6 (Homo sapiens, UniProt P29350); test: Inhibition of SHP-1 (unknown origin)
Chain of Tyrosine-protein phosphatase non-receptor type 6 (P29350 whole entry): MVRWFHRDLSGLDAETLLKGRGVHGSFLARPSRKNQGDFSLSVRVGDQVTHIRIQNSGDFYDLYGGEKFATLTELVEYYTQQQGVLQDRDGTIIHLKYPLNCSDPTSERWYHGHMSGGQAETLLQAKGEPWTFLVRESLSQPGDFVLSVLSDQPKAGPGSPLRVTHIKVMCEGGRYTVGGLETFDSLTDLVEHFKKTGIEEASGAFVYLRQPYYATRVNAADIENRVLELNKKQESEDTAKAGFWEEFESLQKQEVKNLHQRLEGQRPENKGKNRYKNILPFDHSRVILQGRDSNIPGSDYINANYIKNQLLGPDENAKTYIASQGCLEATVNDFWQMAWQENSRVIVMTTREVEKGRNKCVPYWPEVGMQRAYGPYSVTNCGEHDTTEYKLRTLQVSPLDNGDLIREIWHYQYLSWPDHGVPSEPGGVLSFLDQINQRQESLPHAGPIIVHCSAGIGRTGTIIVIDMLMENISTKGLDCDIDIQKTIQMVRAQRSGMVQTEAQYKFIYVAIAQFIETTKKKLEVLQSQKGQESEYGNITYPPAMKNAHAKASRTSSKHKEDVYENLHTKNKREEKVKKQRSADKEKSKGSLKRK

[5] = molecular target: T3, Tyrosine-protein phosphatase non-receptor type 11 (Homo sapiens, UniProt Q06124); test: Inhibition of SHP-2 (unknown origin)
T3 sequence (Q06124 whole entry): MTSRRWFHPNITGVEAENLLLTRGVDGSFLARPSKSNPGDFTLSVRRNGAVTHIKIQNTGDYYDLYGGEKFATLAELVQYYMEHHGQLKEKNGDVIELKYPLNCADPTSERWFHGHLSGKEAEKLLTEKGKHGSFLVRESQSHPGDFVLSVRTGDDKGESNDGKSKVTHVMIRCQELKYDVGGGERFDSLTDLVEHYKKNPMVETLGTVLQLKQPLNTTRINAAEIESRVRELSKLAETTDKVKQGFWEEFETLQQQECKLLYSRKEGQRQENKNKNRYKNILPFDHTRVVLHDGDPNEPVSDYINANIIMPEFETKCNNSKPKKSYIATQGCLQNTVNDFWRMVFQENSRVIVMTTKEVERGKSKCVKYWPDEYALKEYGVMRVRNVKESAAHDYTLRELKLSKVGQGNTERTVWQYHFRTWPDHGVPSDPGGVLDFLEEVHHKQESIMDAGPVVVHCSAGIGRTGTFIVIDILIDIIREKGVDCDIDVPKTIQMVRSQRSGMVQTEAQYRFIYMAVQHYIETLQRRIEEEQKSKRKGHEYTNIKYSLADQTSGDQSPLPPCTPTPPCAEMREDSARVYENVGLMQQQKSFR

[6] = molecular target: T4, Tyrosine-protein phosphatase non-receptor type 1 (Homo sapiens, UniProt P18031); test: Inhibition of GST-tagged PTP1B (unknown origin) using pNPP as substrate measured for 2 mins by colorimetric analysis
T4 sequence (P18031 whole entry): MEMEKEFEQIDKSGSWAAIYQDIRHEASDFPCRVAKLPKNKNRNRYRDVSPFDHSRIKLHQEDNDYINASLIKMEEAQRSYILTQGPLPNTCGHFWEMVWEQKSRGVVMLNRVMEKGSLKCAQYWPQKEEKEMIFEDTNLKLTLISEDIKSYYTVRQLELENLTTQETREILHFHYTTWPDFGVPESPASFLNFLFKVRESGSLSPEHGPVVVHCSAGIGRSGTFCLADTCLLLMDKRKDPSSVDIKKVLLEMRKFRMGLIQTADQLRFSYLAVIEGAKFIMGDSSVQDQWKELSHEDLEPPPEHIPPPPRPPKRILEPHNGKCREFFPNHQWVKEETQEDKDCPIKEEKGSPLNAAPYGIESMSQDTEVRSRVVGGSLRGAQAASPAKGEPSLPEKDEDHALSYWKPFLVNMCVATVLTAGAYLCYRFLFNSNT

[7] = molecular target: T5, Tyrosine-protein phosphatase non-receptor type 1 (Rattus norvegicus) (UniProt P20417); test: Inhibition of PTP1B in rat L6 cells assessed as insulin-stimulated 2-deoxy-[3H]-deoxy-glucose uptake at 10 uM preincubated for 2 hrs followed by insulin challenge for 30 mins; assay type: cell-based
T5 sequence (whole entry): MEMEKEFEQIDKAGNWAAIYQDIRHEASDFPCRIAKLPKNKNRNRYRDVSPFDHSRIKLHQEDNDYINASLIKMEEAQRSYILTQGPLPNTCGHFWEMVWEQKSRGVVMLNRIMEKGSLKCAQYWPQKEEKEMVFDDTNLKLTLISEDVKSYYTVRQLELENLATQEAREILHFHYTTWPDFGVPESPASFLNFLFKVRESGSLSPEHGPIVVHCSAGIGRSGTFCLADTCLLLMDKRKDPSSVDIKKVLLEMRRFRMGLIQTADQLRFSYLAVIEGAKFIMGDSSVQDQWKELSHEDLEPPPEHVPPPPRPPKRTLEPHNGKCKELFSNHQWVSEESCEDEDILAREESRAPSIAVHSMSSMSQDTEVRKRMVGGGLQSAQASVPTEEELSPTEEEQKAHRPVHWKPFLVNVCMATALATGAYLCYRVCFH
In short: (§1)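 Differentiated L6 myotubes were serum-starved 2 h, treated with compound, then stimulated with 10 nM insulin for 30 min. Cells were washed in HEPES-buffered saline, pH 7.4, and incubated 15 min with 2-deoxy-[3H]-glucose. After ice-cold PBS washes they were lysed in 0.1% Triton X-100 and radioactivity was counted. Data are averages of at least three independent replicates.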

[8] = molecular target: T5, Tyrosine-protein phosphatase non-receptor type 1 (Rattus norvegicus); test: Inhibition of PTP1B in rat L6 cells assessed as insulin-stimulated 2-deoxy-[3H]-deoxy-glucose uptake preincubated for 2 hrs followed by insulin challenge for 30 mins; assay type: cell-based; in short: as §1
[9] = organism: Homo sapiens; test: Selectivity ratio of IC50 for TCPTP (unknown origin) to IC50 for GST-tagged PTP1B (unknown origin)

Chain of Receptor-type tyrosine-protein phosphatase F (P10586 whole entry): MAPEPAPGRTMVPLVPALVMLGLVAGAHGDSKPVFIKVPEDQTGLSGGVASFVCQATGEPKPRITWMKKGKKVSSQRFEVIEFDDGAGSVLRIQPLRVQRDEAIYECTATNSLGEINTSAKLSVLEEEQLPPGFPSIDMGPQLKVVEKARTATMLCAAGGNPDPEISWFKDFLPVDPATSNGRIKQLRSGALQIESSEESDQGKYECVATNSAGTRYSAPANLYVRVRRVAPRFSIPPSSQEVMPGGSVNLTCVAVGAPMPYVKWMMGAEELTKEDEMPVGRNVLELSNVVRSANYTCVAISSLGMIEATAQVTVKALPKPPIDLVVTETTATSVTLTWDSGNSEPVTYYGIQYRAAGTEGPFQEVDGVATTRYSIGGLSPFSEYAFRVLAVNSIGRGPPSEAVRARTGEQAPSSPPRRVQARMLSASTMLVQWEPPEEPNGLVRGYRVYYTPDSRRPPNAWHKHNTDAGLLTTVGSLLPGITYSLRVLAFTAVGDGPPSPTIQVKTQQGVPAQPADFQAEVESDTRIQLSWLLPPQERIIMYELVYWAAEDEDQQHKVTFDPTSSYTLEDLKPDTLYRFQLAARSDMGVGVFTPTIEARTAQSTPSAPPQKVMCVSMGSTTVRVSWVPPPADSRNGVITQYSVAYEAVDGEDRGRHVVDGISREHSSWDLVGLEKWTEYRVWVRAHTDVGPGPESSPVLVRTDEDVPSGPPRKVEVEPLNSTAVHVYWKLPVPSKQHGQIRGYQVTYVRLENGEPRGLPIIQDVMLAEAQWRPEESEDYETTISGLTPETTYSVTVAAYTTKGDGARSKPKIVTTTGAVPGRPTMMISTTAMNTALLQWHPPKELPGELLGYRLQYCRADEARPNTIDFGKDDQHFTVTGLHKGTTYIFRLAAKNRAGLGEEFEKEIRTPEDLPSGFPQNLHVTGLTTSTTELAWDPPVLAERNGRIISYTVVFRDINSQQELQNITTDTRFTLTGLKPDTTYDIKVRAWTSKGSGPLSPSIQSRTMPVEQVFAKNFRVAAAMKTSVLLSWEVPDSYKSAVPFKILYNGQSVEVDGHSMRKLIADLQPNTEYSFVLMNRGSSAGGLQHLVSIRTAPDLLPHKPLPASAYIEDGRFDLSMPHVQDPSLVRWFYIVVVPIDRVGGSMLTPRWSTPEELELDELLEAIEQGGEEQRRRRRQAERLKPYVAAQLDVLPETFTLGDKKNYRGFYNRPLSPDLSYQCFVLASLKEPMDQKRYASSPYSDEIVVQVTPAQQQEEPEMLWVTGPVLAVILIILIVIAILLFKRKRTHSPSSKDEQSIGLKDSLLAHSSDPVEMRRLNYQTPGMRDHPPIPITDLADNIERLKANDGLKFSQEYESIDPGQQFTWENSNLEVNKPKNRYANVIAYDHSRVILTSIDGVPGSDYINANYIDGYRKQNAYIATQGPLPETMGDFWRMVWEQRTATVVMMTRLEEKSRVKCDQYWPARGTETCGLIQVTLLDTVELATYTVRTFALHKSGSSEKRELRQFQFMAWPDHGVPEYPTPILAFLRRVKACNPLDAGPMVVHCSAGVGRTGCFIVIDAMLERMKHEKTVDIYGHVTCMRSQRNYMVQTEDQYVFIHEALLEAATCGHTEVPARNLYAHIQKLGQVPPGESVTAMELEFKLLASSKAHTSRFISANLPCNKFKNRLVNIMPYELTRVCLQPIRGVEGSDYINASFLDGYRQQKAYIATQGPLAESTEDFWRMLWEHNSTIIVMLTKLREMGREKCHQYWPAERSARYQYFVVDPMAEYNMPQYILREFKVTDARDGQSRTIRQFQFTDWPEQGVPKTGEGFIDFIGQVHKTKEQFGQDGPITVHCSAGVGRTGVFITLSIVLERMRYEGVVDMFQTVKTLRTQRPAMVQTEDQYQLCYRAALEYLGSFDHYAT

IC50 [1]: > 20000 nM | IC50 [2]: 1620 nM | IC50 [3]: 1420 nM | IC50 [4]: 12600 nM | IC50 [5]: 9890 nM | IC50 [6]: 540 nM | inhibition [7]: 40% | inhibition [8]: Dose-dependent effect | Ratio IC50 [9]: 2.6
Structure (SMILES): O=C(CCc1c[nH]c2ccccc12)N[C@@H](Cc1ccc(OCc2ccccc2)cc1)c1nc(C(=O)Nc2cc(F)ccc2C(=O)O)c(-c2ccccc2)s1
